The values that follow come from ChEMBL document CHEMBL4004830 (J Med Chem, 2017).

Molecules are shown by their SMILES. The source made the active and inactive calls. The rule behind the calls is not given here. Some results are limits rather than exact numbers.

In data set [1] the test system is MV4-11. In words: Cell cycle arrest in human MV4-11 cells assessed as accumulation at G2/M phase at 0.20 uM after 24 hrs by propidium iodide staining based flow cytometry (reference value: 17.94%). The data set is classed as functional. (Flow cytometry measures light scatter and fluorescence of single cells or particles in a stream.)
In data set [2] the test system is MV4-11. As to the kind of experiment: Cell cycle arrest in human MV4-11 cells assessed as accumulation at G1 phase at 0.20 uM after 24 hrs by propidium iodide staining based flow cytometry (reference value: 61.01%). The data set is classed as functional.
Data set [3] relates to MV4-11. As to the kind of experiment: Cell cycle arrest in human MV4-11 cells assessed as accumulation at sub-G1 phase at 0.20 uM after 24 hrs by propidium iodide staining based flow cytometry (reference value: 1.99%). Format: functional.
Data set [4] deals with MV4-11. As to the kind of experiment: Cell cycle arrest in human MV4-11 cells assessed as accumulation at sub-G1 phase at 0.04 uM after 24 hrs by propidium iodide staining based flow cytometry (reference value: 1.99%). Format: functional.
The test system of data set [5] is MV4-11. As to the kind of experiment: Cell cycle arrest in human MV4-11 cells assessed as accumulation at sub-G1 phase at 0.40 uM after 24 hrs by propidium iodide staining based flow cytometry (reference value: 1.99%). The data set is classed as functional.
For data set [6], the system named is MV4-11. In words: Cell cycle arrest in human MV4-11 cells assessed as accumulation at S phase at 0.40 uM after 24 hrs by propidium iodide staining based flow cytometry (reference value: 19.07%). Format: functional.
Data set [7] concerns MV4-11. In words: Cell cycle arrest in human MV4-11 cells assessed as accumulation at G2/M phase at 0.40 uM after 24 hrs by propidium iodide staining based flow cytometry (reference value: 17.94%). Format: functional.
For data set [8], the system named is MV4-11. As to the kind of experiment: Cell cycle arrest in human MV4-11 cells assessed as accumulation at S phase at 0.04 uM after 24 hrs by propidium iodide staining based flow cytometry (reference value: 19.07%). The data set is classed as functional.
Data set [9] deals with Dual specificity tyrosine-phosphorylation-regulated kinase 2 (Homo sapiens) (UniProt Q92630). As to the kind of experiment: Inhibition of full-length human DYRK2 (1 to 528 amino acid residues) expressed in mammalian expression system at 1 uM in presence of [gamma-33P]-ATP […]. In a few lines: (§1)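 Broad kinome panel of 369 kinases screened at 1 µM test concentration.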
Chain of Dual specificity tyrosine-phosphorylation-regulated kinase 2 (Homo sapiens) (Q92630 whole entry, the tested form may be a part): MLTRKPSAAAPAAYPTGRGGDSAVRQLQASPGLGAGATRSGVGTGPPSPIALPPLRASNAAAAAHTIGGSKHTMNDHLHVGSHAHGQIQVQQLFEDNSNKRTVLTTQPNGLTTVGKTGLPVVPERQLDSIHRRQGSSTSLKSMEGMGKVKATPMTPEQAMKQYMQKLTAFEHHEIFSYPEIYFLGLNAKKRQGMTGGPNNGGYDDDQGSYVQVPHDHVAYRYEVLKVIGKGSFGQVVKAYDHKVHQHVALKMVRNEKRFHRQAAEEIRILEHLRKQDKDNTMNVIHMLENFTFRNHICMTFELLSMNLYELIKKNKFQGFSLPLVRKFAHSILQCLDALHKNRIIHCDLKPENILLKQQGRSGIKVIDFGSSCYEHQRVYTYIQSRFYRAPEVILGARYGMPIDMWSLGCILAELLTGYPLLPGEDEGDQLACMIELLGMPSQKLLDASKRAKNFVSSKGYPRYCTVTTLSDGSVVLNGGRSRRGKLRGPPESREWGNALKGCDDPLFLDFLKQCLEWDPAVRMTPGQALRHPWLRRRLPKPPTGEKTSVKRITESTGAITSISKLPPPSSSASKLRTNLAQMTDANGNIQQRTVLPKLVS
Data set [10] can be described thus: Half life in BALB/c mouse at 10 mg/kg administered via oral gavage measured up to 24 hrs by LC-MS/MS analysis. Format: ADME, organism-based. The settings on record: in vivo. Put shortly:
(§2)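 Single-dose pharmacokinetics in male BALB/c mice, 2 mg/kg IV or 10 mg/kg PO.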

Data set [11] can be described thus: Efflux ratio of apparent permeability co-efficient from basolateral to apical side over apical to basolateral side in human Caco2 cells. Format: ADME, cell-based. The following applies: Caco-2. Put shortly: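 Caco-2 monolayer assay measuring the apparent permeability coefficient (P_app, 10^-6 cm/s) in the A→B and B→A directions. Efflux ratio is the mean P_app B-A divided by the mean P_app A-B.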
Background: Caco-2 monolayers are a common model of the intestinal barrier.

Data set [12] is described as follows: Clearance in albino Wistar rat at 5 mg/kg, iv up to 24 hrs by LC-MS/MS analysis. The settings on record: in vivo. The data set is classed as ADME, organism-based.
Data set [13] in a line: Tmax in BALB/c mouse at 10 mg/kg administered via oral gavage measured up to 24 hrs by LC-MS/MS analysis. The data set is classed as ADME, organism-based. The following applies: in vivo. In a few lines: (§3)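 Single-dose pharmacokinetics in male animals: albino Wistar rats given 5 mg/kg IV or 20 mg/kg PO, and BALB/c mice given 2 mg/kg IV or 10 mg/kg PO.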
Data set [14] in a line: AUC (0 to t) in albino Wistar rat at 20 mg/kg administered via oral gavage measured up to 24 hrs by LC-MS/MS analysis. The data set is classed as ADME, organism-based. Further details: dose 20 mg/kg, time < 24 hr, route oral. The following applies: in vivo.
In a further data set the test system is Mus musculus. In words: Toxicity in nude BALB/c mouse assessed as overt toxicity at 20 to 100 mg/kg, po qd measured up to 14 days post dose. The data set is classed as organism-based. The following applies: in vivo, 336 h.
For data set [15], the target named is Voltage-gated inwardly rectifying potassium channel KCNH2 (Homo sapiens, UniProt Q12809). As to the kind of experiment: Inhibition of human ERG expressed in CHO cells by patch clamp electrophysiology. Format: cell-based. In a few lines: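 Cardiac toxicity assay in CHO cells expressing hERG; IC50 determined.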
(In general: In patch-clamp work, channel activity is measured electrically.)

The target in data set [16] is Cyclin-dependent kinase 7/ cyclin H (Homo sapiens) (UniProt P51946+P50613). In words: Inhibition of CDK7/cyclin H (unknown origin) in presence of [gamma-33P]-ATP […]. Format: protein-complex assay.
The nature of data set [17]: Volume of distribution at steady state in albino Wistar rat at 5 mg/kg, iv up to 24 hrs by LC-MS/MS analysis. Format: ADME, organism-based. The settings on record: in vivo, read-out: Vdss. Put shortly:
as §3

The target of data set [18] is Cyclin-dependent kinase 1/cyclin B1 (Homo sapiens) (UniProt P06493+P14635). As to the kind of experiment: Inhibition of CDK1/cyclin B (unknown origin) in presence of [gamma-33P]-ATP […]. The data set is classed as protein-complex assay.
Chain of Cyclin-dependent kinase 1/cyclin B1 (Homo sapiens) (P06493 whole entry, looked up): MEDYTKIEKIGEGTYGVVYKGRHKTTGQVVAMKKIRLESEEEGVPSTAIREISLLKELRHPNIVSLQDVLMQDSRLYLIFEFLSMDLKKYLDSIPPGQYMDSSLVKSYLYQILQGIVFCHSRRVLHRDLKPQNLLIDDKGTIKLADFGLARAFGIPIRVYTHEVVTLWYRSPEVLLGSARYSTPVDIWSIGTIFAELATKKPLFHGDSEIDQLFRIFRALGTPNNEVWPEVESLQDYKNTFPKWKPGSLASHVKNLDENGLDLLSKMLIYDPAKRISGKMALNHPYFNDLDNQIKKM
Chain of Cyclin-dependent kinase 1/cyclin B1 (Homo sapiens) (P14635 whole entry, looked up): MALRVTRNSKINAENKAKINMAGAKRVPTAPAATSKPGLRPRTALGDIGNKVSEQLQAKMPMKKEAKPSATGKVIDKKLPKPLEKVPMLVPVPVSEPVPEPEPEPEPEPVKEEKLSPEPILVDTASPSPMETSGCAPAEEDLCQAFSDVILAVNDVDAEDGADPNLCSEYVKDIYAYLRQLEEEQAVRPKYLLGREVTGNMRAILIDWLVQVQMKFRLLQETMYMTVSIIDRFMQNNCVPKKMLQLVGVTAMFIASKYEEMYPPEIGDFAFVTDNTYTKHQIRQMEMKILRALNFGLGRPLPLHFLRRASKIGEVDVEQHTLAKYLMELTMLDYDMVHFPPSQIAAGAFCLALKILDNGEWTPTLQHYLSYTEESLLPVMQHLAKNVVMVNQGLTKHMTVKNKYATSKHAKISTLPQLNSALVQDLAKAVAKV
Data set [19] in a line: Cmax in BALB/c mouse at 2 mg/kg, iv up to 24 hrs by LC-MS/MS analysis. The data set is classed as ADME, organism-based. Also noted: dose 2 mg/kg, route intravenous. The following applies: in vivo.
In another data set the target is Cytochrome P450 1A2 (Homo sapiens, UniProt P05177). In words: Inhibition of CYP1A2 in human liver microsomes using ethoxyresorufin as substrate in presence of NADPH. Format: ADME. Put shortly: (§4)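 Human liver microsomes with NADPH and isoform-specific probe substrate (midazolam CYP3A4, dextromethorphan CYP2D6, ethoxyresorufin CYP1A, tolbutamide CYP2C9, mephenytoin CYP2C19); IC50 reported in µM.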
Chain of Cytochrome P450 1A2 (P05177 whole entry, canonical isoform): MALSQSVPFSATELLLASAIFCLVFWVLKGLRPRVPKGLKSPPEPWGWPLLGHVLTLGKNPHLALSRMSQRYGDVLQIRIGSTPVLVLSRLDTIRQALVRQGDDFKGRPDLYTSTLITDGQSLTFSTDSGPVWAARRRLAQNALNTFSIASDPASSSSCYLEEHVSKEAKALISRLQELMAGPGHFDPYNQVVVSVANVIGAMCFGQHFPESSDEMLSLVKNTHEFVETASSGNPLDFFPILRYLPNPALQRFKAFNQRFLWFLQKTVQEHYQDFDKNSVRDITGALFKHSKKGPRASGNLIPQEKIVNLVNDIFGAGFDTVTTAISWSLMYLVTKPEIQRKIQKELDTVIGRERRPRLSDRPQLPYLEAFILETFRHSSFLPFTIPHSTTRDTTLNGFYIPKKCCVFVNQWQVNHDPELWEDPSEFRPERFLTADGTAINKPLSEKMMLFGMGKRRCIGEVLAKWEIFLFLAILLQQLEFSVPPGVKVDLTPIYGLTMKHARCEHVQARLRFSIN

The target in data set [20] is Dual specificity tyrosine-phosphorylation-regulated kinase 3 (Homo sapiens) (UniProt O43781). As to the kind of experiment: Inhibition of DYRK3 (unknown origin) at 1 uM in presence of [gamma-33P]-ATP […]. In a few lines:
as §1

Data set [21] in a line: Clearance in BALB/c mouse at 2 mg/kg, iv up to 24 hrs by LC-MS/MS analysis. The settings on record: in vivo. Format: ADME, organism-based.
Data set [22] in a line: Dissociation constant, pKa of the compound by pH-metric titration method. Format: physicochemical.
Data set [23] in a line: Oral bioavailability in albino Wistar rat at 20 mg/kg measured up to 24 hrs by LC-MS/MS analysis. Format: ADME, organism-based. The settings on record: in vivo. In a few lines:
as §3

The test system of data set [24] is MV4-11. In words: Antitumor activity against human MV4-11 cells xenografted in nude BALB/c mouse assessed as tumor volume at 100 mg/kg, po qd administered for 33 consecutive days measured on day 31. Format: functional.
Data set [25] has as its target LIM domain kinase 1 (Homo sapiens) (UniProt P53667). As to the kind of experiment: Inhibition of full-length human LIMK1 (1 to 647 amino acid residues) expressed in bacterial expression system at 1 uM in presence of [gamma-33P]-ATP […]. Put shortly: as §1
Another data set addresses Cytochrome P450 2C9 (Homo sapiens, UniProt P11712). As to the kind of experiment: Inhibition of CYP2C9 in human liver microsomes using tolbutamide as substrate in presence of NADPH. Format: ADME. In a few lines:
as §4

The next data set deals with CDK9/cyclin T1 (Homo sapiens, UniProt P50750). In words: Inhibition of CDK9/cyclin T1 (unknown origin) in presence of [gamma-33P]-ATP […]. The following applies: read-out: Ki(app). The data set is classed as protein-complex assay.
Chain of CDK9/cyclin T1 (O60563 whole entry): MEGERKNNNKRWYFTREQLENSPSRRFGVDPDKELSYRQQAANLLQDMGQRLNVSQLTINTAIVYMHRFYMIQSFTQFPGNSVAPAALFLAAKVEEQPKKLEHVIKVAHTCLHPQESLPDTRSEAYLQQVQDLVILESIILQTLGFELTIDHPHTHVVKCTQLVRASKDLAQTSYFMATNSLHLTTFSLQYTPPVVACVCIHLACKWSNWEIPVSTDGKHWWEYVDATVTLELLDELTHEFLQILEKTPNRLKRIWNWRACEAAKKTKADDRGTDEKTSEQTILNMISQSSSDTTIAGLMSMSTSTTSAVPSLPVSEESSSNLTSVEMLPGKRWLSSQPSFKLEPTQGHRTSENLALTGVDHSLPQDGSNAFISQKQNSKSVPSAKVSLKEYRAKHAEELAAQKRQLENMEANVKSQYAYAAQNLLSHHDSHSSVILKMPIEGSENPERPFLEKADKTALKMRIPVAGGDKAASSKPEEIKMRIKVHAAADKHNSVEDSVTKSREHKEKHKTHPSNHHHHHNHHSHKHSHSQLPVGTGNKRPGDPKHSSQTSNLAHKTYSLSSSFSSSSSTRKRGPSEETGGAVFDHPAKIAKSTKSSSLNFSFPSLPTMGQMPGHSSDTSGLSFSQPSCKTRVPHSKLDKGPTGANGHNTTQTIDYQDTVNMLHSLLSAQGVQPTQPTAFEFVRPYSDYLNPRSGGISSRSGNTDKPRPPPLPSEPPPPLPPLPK
Chain of CDK9/cyclin T1 (P50750 whole entry): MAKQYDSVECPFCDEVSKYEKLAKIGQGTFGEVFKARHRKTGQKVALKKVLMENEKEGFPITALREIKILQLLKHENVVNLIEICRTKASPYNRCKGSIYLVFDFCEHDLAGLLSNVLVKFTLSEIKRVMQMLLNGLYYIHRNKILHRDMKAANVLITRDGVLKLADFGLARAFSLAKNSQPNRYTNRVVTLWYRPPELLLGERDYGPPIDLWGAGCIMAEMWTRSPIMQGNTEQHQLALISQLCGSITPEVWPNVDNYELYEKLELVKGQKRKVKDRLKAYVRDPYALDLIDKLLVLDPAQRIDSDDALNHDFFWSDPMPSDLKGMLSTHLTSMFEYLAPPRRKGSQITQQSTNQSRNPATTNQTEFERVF
The nature of data set [26]: Half life in BALB/c mouse at 2 mg/kg, iv up to 24 hrs by LC-MS/MS analysis. The data set is classed as ADME, organism-based. The settings on record: in vivo. Put shortly: as §2
Data set [27] addresses Cyclin-dependent kinase 4/cyclin D1 (Homo sapiens, UniProt P11802). In words: Inhibition of CDK4/cyclin D1 (unknown origin) in presence of [gamma-33P]-ATP […]. The data set is classed as protein-complex assay. The settings on record: read-out: Ki(app).
Data set [28] deals with Serine/threonine-protein kinase 16 (Homo sapiens) (UniProt O75716). As to the kind of experiment: Inhibition of human STK16 (11 to 305 amino acid residues) expressed in bacterial expression system at 1 uM in presence of [gamma-33P]-ATP […]. Put shortly:
as §1

Data set [29] can be described thus: AUC (0 to t) in albino Wistar rat at 5 mg/kg, iv up to 24 hrs by LC-MS/MS analysis. Format: ADME, organism-based. Also noted: dose 5 mg/kg, time < 24 hr, route intravenous. The following applies: in vivo.

Chain of Serine/threonine-protein kinase 16 (Homo sapiens) (O75716 whole entry, the tested form may be a part): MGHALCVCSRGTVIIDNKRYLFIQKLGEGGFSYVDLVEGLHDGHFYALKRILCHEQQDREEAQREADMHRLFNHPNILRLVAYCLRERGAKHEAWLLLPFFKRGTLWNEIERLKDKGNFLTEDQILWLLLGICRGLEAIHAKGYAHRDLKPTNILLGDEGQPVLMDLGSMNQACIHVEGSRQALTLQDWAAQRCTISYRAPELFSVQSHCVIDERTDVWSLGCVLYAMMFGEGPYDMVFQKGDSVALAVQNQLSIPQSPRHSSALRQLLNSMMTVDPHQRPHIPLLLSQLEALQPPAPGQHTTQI
Chain of LIM domain kinase 1 (Homo sapiens) (P53667 whole entry, looked up, the tested form may be a part): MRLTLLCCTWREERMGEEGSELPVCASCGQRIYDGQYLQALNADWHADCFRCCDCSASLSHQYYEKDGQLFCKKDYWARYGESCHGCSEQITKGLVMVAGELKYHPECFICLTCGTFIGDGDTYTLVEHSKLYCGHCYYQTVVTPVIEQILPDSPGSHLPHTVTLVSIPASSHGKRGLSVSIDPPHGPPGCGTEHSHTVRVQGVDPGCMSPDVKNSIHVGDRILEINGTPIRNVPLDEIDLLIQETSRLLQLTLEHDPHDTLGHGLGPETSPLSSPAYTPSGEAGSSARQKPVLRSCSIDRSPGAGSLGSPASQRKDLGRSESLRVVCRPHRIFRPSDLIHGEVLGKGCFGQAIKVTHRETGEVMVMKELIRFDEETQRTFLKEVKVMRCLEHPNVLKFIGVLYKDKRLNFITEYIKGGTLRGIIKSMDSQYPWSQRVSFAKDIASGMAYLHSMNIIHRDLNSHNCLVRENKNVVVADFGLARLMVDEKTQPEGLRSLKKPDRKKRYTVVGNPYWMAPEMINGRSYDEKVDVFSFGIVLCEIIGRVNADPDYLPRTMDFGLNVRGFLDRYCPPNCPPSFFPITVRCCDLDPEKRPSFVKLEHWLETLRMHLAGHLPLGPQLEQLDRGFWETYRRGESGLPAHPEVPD
Chain of Cytochrome P450 2C9 (P11712 whole entry): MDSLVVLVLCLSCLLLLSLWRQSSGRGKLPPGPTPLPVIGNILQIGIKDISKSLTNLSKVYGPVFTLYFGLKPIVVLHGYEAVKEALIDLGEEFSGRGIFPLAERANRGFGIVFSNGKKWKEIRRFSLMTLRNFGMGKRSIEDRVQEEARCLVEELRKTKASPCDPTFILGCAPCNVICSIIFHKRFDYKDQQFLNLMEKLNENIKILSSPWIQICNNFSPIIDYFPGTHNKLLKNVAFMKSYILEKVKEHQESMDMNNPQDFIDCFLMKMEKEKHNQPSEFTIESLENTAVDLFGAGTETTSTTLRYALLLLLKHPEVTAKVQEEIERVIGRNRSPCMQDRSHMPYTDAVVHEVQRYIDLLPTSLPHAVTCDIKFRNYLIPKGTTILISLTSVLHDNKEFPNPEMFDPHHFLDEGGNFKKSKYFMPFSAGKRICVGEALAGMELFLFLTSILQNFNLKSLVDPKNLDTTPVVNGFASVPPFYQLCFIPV
Chain of Dual specificity tyrosine-phosphorylation-regulated kinase 3 (Homo sapiens) (O43781 whole entry): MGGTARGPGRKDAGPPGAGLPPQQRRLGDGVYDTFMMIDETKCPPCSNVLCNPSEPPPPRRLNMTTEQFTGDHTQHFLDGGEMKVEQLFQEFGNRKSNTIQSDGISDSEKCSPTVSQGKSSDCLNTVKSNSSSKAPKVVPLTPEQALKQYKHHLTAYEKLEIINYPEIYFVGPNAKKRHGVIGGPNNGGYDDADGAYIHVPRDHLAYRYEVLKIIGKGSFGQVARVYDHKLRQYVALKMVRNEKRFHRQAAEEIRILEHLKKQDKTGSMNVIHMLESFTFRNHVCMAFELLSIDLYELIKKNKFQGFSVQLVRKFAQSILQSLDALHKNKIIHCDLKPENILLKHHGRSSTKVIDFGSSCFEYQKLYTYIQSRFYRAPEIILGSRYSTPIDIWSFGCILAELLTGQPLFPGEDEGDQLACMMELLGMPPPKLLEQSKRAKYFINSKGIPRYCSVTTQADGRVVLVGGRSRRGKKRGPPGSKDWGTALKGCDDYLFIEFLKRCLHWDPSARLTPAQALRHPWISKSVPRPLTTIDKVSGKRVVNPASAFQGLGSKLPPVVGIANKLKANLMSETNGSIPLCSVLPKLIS

In the case of `CC(=O)c1c(C)c2cnc(Nc3ccc(N4CCNCC4)cn3)nc2n(C2CCCC2)c1=O` [PALBOCICLIB], the Activity in the data set with MV4-11 [1] is listed as 5.74%; in the data set with MV4-11 [2], 80.66%; in the data set with MV4-11 [3], 4.22%; in the data set on MV4-11 [4], 2.66%; in the data set on MV4-11 [5] it was 2.93%; with MV4-11 [6], 6.02%. The Activity in the data set with MV4-11 [7] amounted to 5.69%; in the data set with MV4-11 [8], 15.52%.
Take `Cc1nc(NC2CCCC2)sc1-c1ccnc(Nc2ccc(N3CCOCC3)cn2)n1`: the inhibition entry in data set [9], in data set [20], in [25] and in [28] was “Active” throughout. The half-life in data set [10] was 5 h; in [26], 1.7 h. Also, the efflux ratio in data set [11] lay in the range of 0.396 to 4. Also, the clearance was 11.8 mL/min/kg in [12] and 58.3 mL/min/kg in [21]. Moreover, in data set [13], the Tmax came to 2 h. The AUC(0-t) at 24 h in data set [14] and in [29] was 15.9 µM·h in each case. Moreover, in the data set on Mus musculus, the Activity result is listed as “Non-Toxic”. The IC50 in data set [15] was more than 10 µM; on Cytochrome P450 1A2, more than 25 µM; on Cytochrome P450 2C9 it was more than 25 µM. The “Ki(app)” value in [16] and in [18] was “inactive” each time. The Vd in data set [17] is 1.5 L/kg. Also, the highest level in [19] (Cmax) was 2300 nM. In data set [22], this compound came in with a pKa of 3.98 to 5.68. This compound also yielded a bioavailability in [23] of 25.1 to 27%. The T/C in the data set on MV4-11 [24] was found to be 30%. The Ki is more than 5 µM at CDK9/cyclin T1 and 0.004 µM in data set [27].

For orientation: half-life means how long it takes for the measured level to halve. In general, efflux ratio refers to the permeability from basolateral to apical divided by that in the opposite direction, in the common usage. A word on the clearance: it is the rate of elimination divided by the concentration. Lower therefore signals inefficient removal. Broadly, the Tmax is the time at which the peak concentration occurs. In general, AUC(0-t) refers to exposure summed from dosing to a finite time, without extrapolation to infinity. A higher AUC(0-t) goes with high exposure. A word on the IC50: it is the concentration that inhibits the measured activity by half. The term Cmax denotes the peak of the concentration-time curve. The term pKa denotes the pH at which an ionisable group is half protonated. The low end stands for a group that gives up its proton readily, the high end for a group that holds its proton tightly. A word on the bioavailability: it is dose-corrected exposure relative to a reference, in per cent. A higher bioavailability goes with much systemic uptake. For orientation: T/C means the ratio of treated to control.
